Measurements collected from several papers.
Palmitoyl-protein thioesterase 1: Palmitoyl-protein thioesterase 1 (Homo sapiens, UniProt P50897)
APC: Adenomatous polyposis coli protein (APC, Homo sapiens, UniProt P25054)
AVPR2: Vasopressin V2 receptor (AVPR2, Homo sapiens, UniProt P30518)
HTR1E: 5-hydroxytryptamine receptor 1E (HTR1E, Homo sapiens, UniProt P28566)

SMILES | target | observed | action | technique | endpoint | value
CCCNC(=O)NS(=O)(=O)c1ccc(Cl)cc1 | Palmitoyl-protein thioesterase 1 | binding | – | MST | Kd | 201 nM
CC(C)C[C@H](NC(=O)[C@H](Cc1ccc2ccccc2c1)NC(=O)[C@H](CCC(=O)O)NC(=O)c1cccc([N+](=O)[O-])c1)C(=O)NC1CC1c1ccccc1 (stereo partly drawn) | APC | ligand displacement | – | FP | IC50 | 41700 nM
CC1=NN(/C(=N/c2nnc(C)s2)Nc2ccc(C)c(C)c2)C(c2cccc(-c3ccccc3)c2)S1 (stereo not drawn) | AVPR2 | cAMP | positive allosteric modulator | – | EC50 | > 50000 nM
COc1cccc(C(=O)N[C@@H](CCC(=O)O)C(=O)N[C@@H](Cc2ccc3ccccc3c2)C(=O)N[C@@H](CC(C)C)C(=O)NC2CC2c2ccccc2)c1 (stereo partly drawn) | APC | ligand displacement | – | FP | IC50 | 38900 nM
CC1=NN(/C(=N/c2nnc(C)s2)Nc2ccc(C)c(C)c2)C(c2ccc(-c3ccccc3C(F)(F)F)cc2)S1 (stereo not drawn) | AVPR2 | cAMP | positive allosteric modulator | – | EC50 | 36000 nM
C#Cc1cccc(C(=O)N[C@@H](CCC(=O)O)C(=O)N[C@@H](Cc2ccc3ccccc3c2)C(=O)N[C@@H](CC(C)C)C(=O)NC2CC2c2ccccc2)c1 (stereo partly drawn) | APC | ligand displacement | – | FP | IC50 | 24000 nM
CN1CCC(=C2c3ccccc3C=Cc3ccccc32)CC1 | HTR1E | G protein activation | agonist | BRET | EC50 | 2040 nM
Cc1nc2n(c(=O)c1CCN1CCC(c3noc4cc(F)ccc34)CC1)CCCC2O (stereo not drawn) | RNA cytidine acetyltransferase (Homo sapiens, UniProt Q9H0A0) | binding | – | ITC | Kd | 12800 nM
Nc1nnc(-c2ccccc2O)cc1N1CCN(Cc2ccc(OCCOCCNc3cccc4c3C(=O)N(C3CCC(=O)NC3=O)C4=O)c(F)c2)CC1 (stereo not drawn) | SWI/SNF-related matrix-associated actin-dependent regulator of chromatin subfamily A member 2 (SMARCA2, Homo sapiens, UniProt P51531) | protein level | degrader | western blot | DC50 | 64 nM
Cc1cc(C(C)(C)C)c(O)c(C)c1CC1=NCCN1 | HTR1E | G protein activation | agonist | BRET | EC50 | 516 nM
CSc1ncc(Br)c(C(=O)N[C@@H](CCC(=O)O)C(=O)N[C@@H](Cc2ccc3ccccc3c2)C(=O)N[C@@H](CC(C)C)C(=O)NC2CC2c2ccccc2)n1 (stereo partly drawn) | APC | binding | – | SPR | Kd | 580 nM
Cc1ccc(CNc2cccc3c2CN(C)N(C2CCC(=O)NC2=O)C3=O)cc1 (stereo not drawn) | Cereblon/Casein kinase I alpha (CSNK1A1/CRBN, Homo sapiens, UniProt P48729+Q96SW2) | protein level | degrader | luciferase | DC50 | 970 nM
N=C(N)NCCC[C@H](NC(=O)[C@@H](NC(=O)[C@H](Cc1cscn1)NC(=O)CCc1ccccc1)C1CCCCC1)C(=O)c1nc2ccccc2s1 | Transmembrane protease serine 6 (Homo sapiens, UniProt Q8IU80) | cell-free assay | – | – | Ki | ~5 nM
Cc1cc(C(=O)N[C@@H](CCC(=O)O)C(=O)N[C@@H](Cc2ccc3ccccc3c2)C(=O)N[C@@H](CC(C)C)C(=O)NC2CC2c2ccccc2)ccn1 (stereo partly drawn) | APC | ligand displacement | – | FP | IC50 | 40700 nM
CO[C@H]1C[C@@H]2CC[C@@H](C)[C@@](O)(O2)C(=O)C(=O)N2CCCC[C@H]2C(=O)O[C@H]([C@H](C)C[C@@H]2CC[C@@H](OC(=O)C(C)(CO)CO)[C@H](OC)C2)CC(=O)[C@H](C)/C=C(\C)[C@@H](O)[C@@H](OC)C(=O)[C@H](C)C[C@H](C)/C=C/C=C/C=C/1C | Ferroptosis suppressor protein 1 (AIFM2, Homo sapiens, UniProt Q9BRQ8) | binding | – | ITC | Kd | ~5280 nM
CC1=NN(/C(=N/c2nnc(C)s2)Nc2ccc(C)c(C)c2)C(c2ccc(F)c(F)c2)S1 (stereo not drawn) | AVPR2 | cAMP | positive allosteric modulator | – | EC50 | > 50000 nM
OC(c1cc(C(F)(F)F)nc2c(C(F)(F)F)cccc12)C1CCCCN1 (stereo not drawn) | Palmitoyl-protein thioesterase 1 | binding | – | MST | Kd | 226 nM

SMILES | target | observed | action | technique | endpoint | value
CCc1ccc(/N=C(/Nc2nnc(C)s2)N2N=C(C)SC2c2ccc(C)cc2)cc1 (stereo not drawn) | AVPR2 | cAMP | positive allosteric modulator | – | EC50 | 15800 nM
CCCCCCCC/C=C\CCCCCCCC(=O)O | Myoglobin (MB, Homo sapiens, UniProt P02144) | binding | – | absorbance | Kd | 240 nM
CSc1cccc(C(=O)N[C@@H](CCC(=O)O)C(=O)N[C@@H](Cc2ccc3ccccc3c2)C(=O)N[C@@H](CC(C)C)C(=O)NC2CC2c2ccccc2)c1 (stereo partly drawn) | APC | ligand displacement | – | FP | IC50 | 52500 nM
COc1ccc(CC2NCCc3c2[nH]c2ccc(C)cc32)c(Cl)c1OC (stereo not drawn) | HTR1E | G protein activation | agonist | BRET | EC50 | 2430 nM
CC1=NN(/C(=N/c2nnc(C)s2)Nc2ccc(C)c(C)c2)C(c2ccc(C(C)(C)C)cc2)S1 (stereo not drawn) | AVPR2 | cAMP | positive allosteric modulator | – | EC50 | > 50000 nM
CCN1CCC[C@H]1CNC(=O)c1c(O)c(Cl)cc(Cl)c1OC | HTR1E | G protein activation | agonist | BRET | EC50 | 490 nM
CC1=NN(/C(=N/c2nnc(C)s2)Nc2ccc(C)c(C)c2)C(c2ccc(F)cc2)S1 (stereo not drawn) | AVPR2 | cAMP | positive allosteric modulator | – | EC50 | > 50000 nM
CN(C)c1ncnc2c1ncn2[C@@H]1O[C@H](CO)[C@@H](O)[C@H]1O | Adenosine receptor A3 (ADORA3, Homo sapiens, UniProt P0DMS8, L264Q) | G protein activation | agonist | – | EC50 | 3500 nM
CSc1nccc(C(=O)N[C@@H](CCC(=O)O)C(=O)N[C@@H](Cc2ccc3ccccc3c2)C(=O)N[C@@H](CC(C)C)C(=O)N[C@@H]2C[C@H]2c2ccccc2)n1 | APC | binding | – | SPR | Kd | 380 nM
Cc1ccc(N/C(=N\c2nnc(C(C)(C)C)s2)N2N=C(C(C)(C)C)SC2c2cc(F)c(F)c(F)c2)cc1C (stereo not drawn) | AVPR2 | cAMP | positive allosteric modulator | – | EC50 | > 50000 nM
NC(=O)N[C@@H](CCC(=O)O)C(=O)O | Palmitoyl-protein thioesterase 1 | binding | – | MST | Kd | 1270 nM
CN(C)CCCN1c2ccccc2Sc2ccc(Cl)cc21 | HTR1E | G protein activation | agonist | BRET | EC50 | 2080 nM
CC(C)=CCNc1ncnc2c1ncn2[C@@H]1O[C@H](CO)[C@@H](O)[C@H]1O | Adenosine receptor A3 (ADORA3, Homo sapiens, UniProt P0DMS8, L264F) | G protein activation | agonist | – | EC50 | 3400 nM
CC(C)C[C@H](NC(=O)[C@H](Cc1ccccc1)NC(=O)[C@H](CCC(=O)O)NC(=O)c1ccncn1)C(=O)NC1CC1c1ccccc1 (stereo partly drawn) | APC | binding | – | SPR | Kd | 67000 nM
CC1=NN(/C(=N/c2nnc(C)s2)Nc2ccc(C)c(C)c2)C(c2cccnc2)S1 (stereo not drawn) | AVPR2 | cAMP | positive allosteric modulator | – | EC50 | > 50000 nM
O=C1c2ccccc2S(=O)(=O)N1CCCCN1CCN(c2ncccn2)CC1 | HTR1E | G protein activation | agonist | BRET | EC50 | 628 nM
